Results from ChEMBL document CHEMBL4513216, “Probing the Open Global Health Chemical Diversity Library for Multistage-Active Starting Points for Next-Generation Antimalarials” (ACS Infect Dis, 2020).

assay: Toxicity liver stage against HepG2, at 10uM; format: cell-based; parameters: test concentration 10 uM, cell line HepG2-A16-CD81EGFP; conditions: human, HepG2-A16-CD81EGFP cells; read-out: INHIBITION
Method in brief: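 Uninfected HepG2-A16-CD81EGFP cells, 3 × 10^3 per well, 1536-well, plated on prespotted compound at 10 μM final, parasite-free screening media added to match infected plates; puromycin 10 μM positive, DMSO 0.5% negative; run in parallel with 48 h PbLuc assay at 37 °C, 5% CO2; viability by CellTiter-Glo luminescence, normalized to controls.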

Row | SMILES | cytotoxicity at 10 µM [%]
1 | COCCNC(=O)c1ccc2c(=O)n3c(nc2c1)CCCCC3 | 5.53
2 | CCOC(=O)CNC(=O)NCc1cccn1Cc1ccccc1 | 9.71
3 | CC1(C)CNC(=O)CN(C(=O)CCc2ccccc2)C1 | -8.57
4 | O=C1CN(S(=O)(=O)CC(F)(F)F)CC(O)CN1CCCc1ccccc1 (configuration not stated) | -7.99
5 | Cc1cnc2n(c1=O)C(CC(=O)NCc1cccnc1)CS2 (configuration not stated) | 4.22
6 | COc1ccc(CC(C)(O)CNC(=O)Cc2cccs2)cc1 (configuration not stated) | 14.7
7 | O=C(Nc1cnc(Oc2ccccc2F)nc1)C1CC1 | 0.0701
8 | COc1ccccc1CN1CCC2(CCC(C(=O)N(C)C)O2)CC1 (configuration not stated) | 0.493
9 | N#Cc1ccc(C(=O)N2CCC3(CC2)CC3)cc1 | 3.56
10 | CCc1ccc2c(C3CN(S(C)(=O)=O)C3)ncn2c1 | 10.6
11 | Cc1ncoc1C(=O)N1C[C@@H]2CN(CC3CC3)CCO[C@@H]2C1 | 9.23
12 | Cc1ncsc1CN1C[C@@H]2CN(Cc3cccnc3)CCO[C@@H]2C1 | 5.05
13 | O=C(NC1CCCCC1)N1C[C@@H]2OCCN(C(=O)c3ccco3)[C@@H]2C1 | -152
14 | CN(C)CCCNC(=O)c1ccccc1NC(=O)c1ccccc1Cl | -0.986
15 | CC(C)C[C@H](NC(=O)Cc1csc(-c2cccc(Cl)c2)n1)C(=O)O | 3.51
16 | N#Cc1ccc(OC2CCN(C(=O)c3ccc4c(c3)OCO4)CC2)nc1 | -14.7
17 | O=C1CC(c2ccsc2)c2sc(C(=O)O)c(-c3ccccc3)c2N1 (configuration not stated) | 15.2
18 | CC(C)Oc1ncnc2c1CCN(Cc1cccs1)CC2 | -0.935
19 | CCc1noc(C2CCCCN2C(=O)c2sccc2C)n1 (configuration not stated) | 10.3
20 | COc1ccc(C(C)N(C)Cc2c(C(C)C)[nH]c3ncccc23)cc1 (configuration not stated) | -7.99
21 | CCCn1nc(C)c(C(=O)N(C)[C@@H]2CC[C@@H](OC)[C@@H]2O)c1C | 4.36
22 | CN1CCC(c2cc(CCO)ncn2)C1 (configuration not stated) | 4.87
23 | Cc1nc(C2CCCN2C(=O)c2ccccc2)ncc1C(N)=O (configuration not stated) | -1.47

Row | SMILES | cytotoxicity at 10 µM [%]
24 | CC(=O)N1CCN(c2ccc(Cl)nn2)C(=O)C1 | 6.69
25 | O=C(c1ccc(Cl)cc1)N1CCC(N2CCCNC2=O)CC1 | 8.55
26 | CCc1ccc2c(c1)C(CCNC(=O)CSC(F)(F)F)C(=O)N2 (configuration not stated) | -45.5
27 | CC(C)C(=O)Nc1cccc(OCC(=O)NCc2ccccc2F)c1 | -6.19
28 | CN(Cc1ccc2c(c1)OCO2)Cc1cscn1 | -11.1
29 | CC(C)CN(CC(O)c1ccccc1)C(=O)NC(C)C (configuration not stated) | -3.96
30 | CS(=O)(=O)NCCC(=O)Nc1ccccc1N1CCc2ccccc21 | 11.9
31 | Cc1cc(C(=O)N(CC(=O)O)CC(C)C)ccc1F | -6.07
32 | COC(C)c1noc(CN(C)c2ncccn2)n1 (configuration not stated) | 7.33
33 | CCC1CN(C)c2ccccc2CN1CCn1cncn1 (configuration not stated) | 9.4
34 | Cc1cc(C[S+]([O-])Cc2ccccc2F)no1 (configuration not stated) | -3.71
35 | COCCN(C(=O)c1nc(-c2ccco2)sc1C)C1CC1 | -8.96
36 | Cc1ccccc1CC(=O)NS(=O)(=O)c1cccc2cnccc12 | -0.601
37 | COc1ccc(N(C)C(=O)c2cccc(S(C)(=O)=O)c2)cn1 | 7.36
38 | CC(=O)N(Cc1ncc(C)o1)C1CCN(CCn2cccn2)C1 (configuration not stated) | 6.49
39 | Cc1ccc(C(=O)NCCCN(C)S(C)(=O)=O)c(=O)[nH]1 | -5.89
40 | COc1cc(CN(C)C(=O)NCc2ccccn2)ccc1SC | -8.42
41 | COc1ccc(CCNC2CCCN(c3ccc(C)nn3)C2)cc1 (configuration not stated) | -3.65
42 | CCC(CC)c1cc(CNC(=O)N2CCC(CO)CC2)on1 | 3.76
43 | CCc1nc(CN2CCCN(c3cnc4ccccc4n3)CC2)no1 | 22
44 | COCCCN(C)C(=O)c1cccc(Nc2cnccn2)c1 | -8.43
45 | CC(=O)N1CCN(c2ccnc3c(F)cc(Br)cc23)CC1 | 13.6
46 | O=C(c1ccc2[nH]ccc2c1)N1CCCCC1c1nc[nH]n1 (configuration not stated) | -9.04

Row | SMILES | cytotoxicity at 10 µM [%]
47 | Cc1nc2n(n1)CC(NCC(=O)NCCC1=CCCCC1)CC2 (configuration not stated) | -9.36
48 | CC(NCC1CCN(CCO)CC1)c1cccc(Cl)c1 (configuration not stated) | -12.5
49 | CCNC(=O)N(C)CCCc1n[nH]c(N)c1C#N | 10.3
50 | CC(C)(C)CN(CCC#N)Cn1cc(Cl)cn1 | 6.29
51 | Fc1ccc(C2CN(c3ncnc4[nH]ncc34)CCO2)cc1 (configuration not stated) | 27.1
52 | CN(CC(=O)NCc1ccco1)Cc1nc2c(s1)CCCC2 | 13.6
53 | Cc1sc(Br)cc1S(=O)(=O)NCc1ccccn1 | -3.85
54 | O=C(NCc1cccc(F)c1)Nc1ccn(CCN2CCOCC2)n1 | -8.45
55 | CCc1ncc(C(=O)NC(C)(C)C(=O)OC)s1 | 5.01
56 | CC(=O)N1CCN(C(=O)CNc2c(C)cccc2OC(F)F)CC1 | 3.24
57 | Cc1cnn(CCNCc2c(C)nn(-c3ccccc3)c2C)c1 | -14.1
58 | Cc1nc(CSCc2ccc(OCC(F)(F)F)nc2)no1 | -2.34
59 | CCC1COCCN1C(=O)NCc1nccn1Cc1ccccc1 (configuration not stated) | -0.457
60 | O=S(=O)(NCc1ccc(S(=O)(=O)N2CCCC2)s1)c1cc(Cl)cc(Cl)c1 | -11.1
61 | CC(NCCN1CCC(N(C)C)CC1)c1ccc(F)cc1N(C)C (configuration not stated) | -13
62 | CCCc1nn(Cc2ccc(Br)s2)c(=O)o1 | 3.81
63 | COc1ccc(C(C)N2CCC(CO)CC2)cc1Cl (configuration not stated) | -51.1
64 | Cc1nn(C)c(N(C)C)c1CNCc1cccnc1 | 6
65 | CC(C)O[C@@H]1CC[C@H]2[C@H]1OCCN2C(=O)c1nn(C)c2ccccc12 | -0.824
66 | c1ccc(CN2C[C@@H]3OCCN(c4cccnc4)[C@@H]3C2)nc1 | -72.8
67 | CC(C)n1ccc(-c2cc(C(=O)N3CCCC3)c3ccccn23)n1 | -2.7
68 | Cc1noc(C)c1C(=O)N1CC[C@H]2C[C@@H](c3nccs3)O[C@@H]2C1 | -1.62
69 | Cc1nn(C)cc1-c1ccnc(N2CCN(c3cnccn3)CC2)n1 | 7.26

Row | SMILES | cytotoxicity at 10 µM [%]
70 | COc1ccccc1N1CCN(Cc2nccc(OC)c2OC)CC1=O | -4
71 | CCN(Cc1noc(C)n1)C(=O)C(c1cccc(C)c1)N(C)C (configuration not stated) | -1.34
72 | Cc1cc(NCc2ccc(C#N)cc2)n2nc(C)cc2n1 | -10.9
73 | Cc1nc(N(Cc2ccncc2)CC2CCCO2)c2ccsc2n1 (configuration not stated) | -155
74 | CN(CCc1ccccc1)Cc1cc(C(=O)N2CCSCC2)no1 | 3.88
75 | COc1cccc(CCC2CCCN(C(=O)c3ccc(=O)n(C)n3)C2)c1 (configuration not stated) | 4.34
76 | COc1cccn(CC(=O)N(C)CCC2CCOCC2)c1=O | -19
77 | O=C(O)c1cc(-c2ccoc2)cc(S(=O)(=O)N2CCSCC2)c1 | 0.49
78 | COCc1cc(CNC(=O)c2cc(NC(C)=O)ccc2Cl)n[nH]1 | 5.3
79 | CCN(C)c1nccc(N2CCN[C@H]3CS(=O)(=O)C[C@H]32)n1 | 7.85
80 | Cc1nc(CN(C)CC2CCCN(CCc3ccc(Cl)cc3)C2)no1 (configuration not stated) | 8.15
81 | CC(C)n1cc(CN(C)C[C@@H]2CCCN3CCCC[C@H]23)cn1 | 0.276
82 | O=C(COCC(F)(F)C(F)F)N1CCC(c2ncc[nH]2)CC1 | -53.9
83 | CCC(CO)N(Cc1ccsc1)Cc1ccc(-c2ccn[nH]2)s1 (configuration not stated) | -1.37
84 | COC(C)(C)C(=O)NCC1CCN(Cc2cc3ccccc3[nH]2)C1 (configuration not stated) | 5.85
85 | COCC(=O)N1CCC2(CCCN(Cc3cc(OC)ccc3F)C2)C1 (configuration not stated) | -1.62
86 | COCCN1CCCC2(CCN(C(=O)c3cnc(O)cn3)C2)C1=O (configuration not stated) | 0.0942
87 | CS(=O)(=O)N[C@H]1CN(C(=O)CCc2ccco2)C[C@@H]1C1CC1 | 2.7
88 | Cc1nc(NC(=O)NC2CC(=O)N(C)C2)nn1C(C)C (configuration not stated) | -8.15
89 | Cc1cc(CC(C)NC(=O)COc2ccc(F)cc2F)[nH]n1 (configuration not stated) | -49
90 | CC(C1CCN(Cc2cnn(C)c2C2CC2)CC1)N1CCCC1 (configuration not stated) | 6.29
91 | CC(C)CNC(=O)CN(C)S(C)(=O)=O | 13.7
92 | CCC(C)N(Cc1ccncc1)C(=O)CCC(=O)OC (configuration not stated) | -14.5

Row | SMILES | cytotoxicity at 10 µM [%]
93 | CCCn1ncc(C(=O)N(C)Cc2cc(C3CC3)[nH]n2)c1C | -4.65
94 | COc1ccc(-c2nccnc2C2CCN(C(C)=O)CC2)cc1 | -4.43
95 | CS(=O)(=O)N1CCC(C(=O)NC(Cc2ccsc2)c2ccccn2)CC1 (configuration not stated) | -2.91
96 | COc1ccccc1N1CCC(CNCc2ccc(C#N)cc2)C1 (configuration not stated) | -12.1
97 | O=C(CCc1nc2ccccc2[nH]1)N1CCCC(n2cccn2)C1 (configuration not stated) | -15.9
98 | c1ccc(-c2cnc(CN3CCCC3Cn3cccn3)o2)cc1 (configuration not stated) | -13.6
99 | O=C1OCCC1N1CCN(C(=O)Cc2ccccc2Cl)CC1 (configuration not stated) | -9.2
100 | COc1cc(C(C)=O)ccc1OCC(=O)N(C)Cc1cnn(C)c1 | -3.88
101 | COCCN1CCC(CNC(=O)C2(c3cc(C)cc(C)c3)CCC2)C1 (configuration not stated) | -7.4
102 | CC(C)c1nc(C2CCCN(C(=O)CCCn3cncn3)C2)no1 (configuration not stated) | -3.29
103 | O=C(NCCNc1ncccn1)C1CCN(CC(F)(F)F)CC1 | -5.6
104 | COc1ccc(F)cc1C(C)NC(=O)Cn1ccc(=O)n(C)c1=O (configuration not stated) | -8.35
105 | CC(=O)N1CCN(Cc2ccncc2)CC2(CC(=O)N(C)C2)C1 (configuration not stated) | -1.83
106 | Cc1nccc(C2(C)CCCNC2)n1 (configuration not stated) | 9.22
107 | COCCN1CCC2(C1)c1ccccc1S(=O)(=O)N2C (configuration not stated) | 11.4
108 | COCCN1CCC2(CC1)CC1(CCN(S(C)(=O)=O)CC1)N(C)C2=O | 0.964
109 | O=C([C@@H]1COC[C@H]2CN(C3CCCC3)C[C@H]21)N1CCCCO1 | -1.11
110 | Cn1cnc(S(=O)(=O)N2C[C@H](OCC3CC3)[C@H]3OCCC[C@H]32)c1 | -149
111 | Cn1ncc2c(NC3CCC(N)CC3)nc(C(C)(C)C)nc21 (configuration not stated) | 8
112 | CC(C)(C)c1ccc(OCC(=O)O)c(CN2C[C@H]3CC(O)C[C@H]3C2)c1 (some centres not stated) | 3.46
